By inhibition is commonly meant the drop in the measured response relative to a control, in per cent. One may read the EC90 as the concentration needed for an effect of 90%.

The values that follow come from ChEMBL document CHEMBL3045438, “Synthesis and fungicidal evaluation of novel chalcone-based strobilurin analogues” (2007).

Each structure is given as a SMILES string. Converted amounts (≈) assume the structure as drawn.

Holding throughout (assay type): functional
Assay [1] relates to Botrytis cinerea. The assay can be described thus: Antifungal activity against Botryotinia fuckeliana assessed as fungicidal activity at 200 mg/L (beneficial crop - cucumber). The gist of the method: (§1)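 In vivo preventive test on cucumber as host plant.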
Assay [2] relates to Podosphaera fuliginea. In words: Antifungal activity against Podosphaera fuliginea assessed as fungicidal activity at 200 mg/L (beneficial crop - cucumber). In a few lines:
as §1

The test system of assay [3] is Rhizoctonia solani. The assay can be described thus: Antifungal activity against Rhizoctonia solani assessed as fungicidal activity at 200 mg/L (beneficial crop - cucumber). In a few lines: as §1
Assay [4] relates to Pseudoperonospora cubensis. The assay can be described thus: Antifungal activity against Pseudoperonospora cubensis assessed as fungicidal activity at 200 mg/L (beneficial crop - cucumber). In a few lines:
as §1

The subject of assay [5] is Pseudoperonospora cubensis. In words: Antifungal activity against Pseudoperonospora cubensis in cucumber plants under greenhouse conditions assessed as fungicidal activity by in vivo assay. The gist of the method: as §1
Assay [6] relates to Podosphaera fuliginea. The assay can be described thus: Antifungal activity against Podosphaera fuliginea in cucumber plants under greenhouse conditions assessed as fungicidal activity by in vivo assay. In a few lines: as §1

As to `CO/C=C(/C(=O)OC)c1ccccc1COc1ccc(C(=O)/C=C/c2cccc(F)c2)cc1`, the inhibition at 200 µg/mL was determined as 0% in assay [1], 0% in assay [2], 0% in assay [3] and 97% in assay [4].

`CO/C=C(/C(=O)OC)c1ccccc1COc1ccc(C(=O)/C=C/c2ccccc2Cl)cc1`: the inhibition at 200 µg/mL in assay [1] worked out at 0%; in assay [2], 0%; in assay [3], 0%; in assay [4], 100%.

`CO/C=C(/C(=O)OC)c1ccccc1COc1ccc(C(=O)/C=C/c2ccc(OC)c(OC)c2)cc1`: the inhibition at 200 µg/mL in assay [1] was 0%; in assay [2], 0%; in assay [3], 0%; in assay [4] it was 11%.

`CO/C=C(/C(=O)OC)c1ccccc1COc1ccc(C(=O)/C=C/c2cccs2)cc1`: the inhibition at 200 µg/mL in assay [1], in assay [2], in assay [3] and in assay [4] was 0% each time.

On to `CO/C=C(/C(=O)OC)c1ccccc1COc1ccc(C(=O)/C=C/c2ccc(C(C)(C)C)cc2)cc1`, for which the inhibition at 200 µg/mL in assay [1] was 0%; in assay [2] it was 67%; in assay [3], 0%; in assay [4] it was 22%.

On to `CO/C=C(/C(=O)OC)c1ccccc1COc1cccc(C(=O)/C=C/c2ccccc2Cl)c1`, for which the inhibition at 200 µg/mL amounted to 0% in assay [1], 94% in assay [2], 0% in assay [3] and 98% in assay [4]. The concentration for an effect of 90% (EC90) in assay [5] was 118.52 µg/mL (≈ 256 µM).

`CO/C=C(/C(=O)OC)c1ccccc1COc1cccc(C(=O)/C=C/c2cccc(Br)c2)c1`: the inhibition at 200 µg/mL in assay [1] is 0%; in assay [2], 99%; in assay [3] it was 0%; in assay [4], 99%. Further, the EC90 in assay [5] came out at 113.64 µg/mL (≈ 224 µM).

Take `CO/C=C(/C(=O)OC)c1ccccc1COc1cccc(C(=O)/C=C/c2cccs2)c1`: the inhibition at 200 µg/mL in assay [1] was 24%; in assay [2], 0%; in assay [3], 0%; in assay [4], 0%.

In the case of `CO/C=C(/C(=O)OC)c1ccccc1COc1cccc(C(=O)/C=C/c2ccc(OC)cc2)c1`, the inhibition at 200 µg/mL came out at 0% in assay [1], 0% in assay [2], 0% in assay [3] and 95% in assay [4].

In the case of `CO/C=C(/C(=O)OC)c1ccccc1COc1ccc(C(=O)/C=C/c2ccc(F)cc2)cc1`, the inhibition at 200 µg/mL amounted to 0% in assay [1], 0% in assay [2], 23% in assay [3] and 100% in assay [4].

With `CO/C=C(/C(=O)OC)c1ccccc1COc1ccccc1C(=O)/C=C/c1ccc(Br)cc1`, the inhibition at 200 µg/mL in assay [1], in assay [2], in assay [3] and in assay [4] was 0% throughout.

Regarding `CO/C=C(/C(=O)OC)c1ccccc1COc1cccc(C(=O)/C=C/c2ccccc2Br)c1`, the inhibition at 200 µg/mL in assay [1] is 0%; in assay [2], 59%; in assay [3], 31%; in assay [4] it was 100%.

On to `CO/C=C(/C(=O)OC)c1ccccc1COc1ccc(C(=O)/C=C/c2ccc(C)cc2)cc1`, for which the inhibition at 200 µg/mL in assay [1] stood at 0%; in assay [2], 0%; in assay [3], 38%; in assay [4], 75%.

Take `CO/C=C(/C(=O)OC)c1ccccc1COc1ccc(C)cc1C(=O)/C=C/c1ccc(Cl)cc1`: the inhibition at 200 µg/mL was 0% in assay [1], 0% in assay [2], 0% in assay [3] and 89% in assay [4].

For `CO/C=C(/C(=O)OC)c1ccccc1COc1ccccc1C(=O)/C=C/c1cccc(Br)c1`, the inhibition at 200 µg/mL was found to be 0% in assay [1], 0% in assay [2], 0% in assay [3] and 78% in assay [4].

In the case of `CO/C=C(/C(=O)OC)c1ccccc1COc1cccc(C(=O)/C=C/c2ccc(C)cc2)c1`, the inhibition at 200 µg/mL in assay [1] stood at 0%; in assay [2] it was 97%; in assay [3] it was 0%; in assay [4] it was 100%.

In the case of `CO/C=C(/C(=O)OC)c1ccccc1COc1cccc(C(=O)/C=C/c2c(F)cccc2Cl)c1`, the inhibition at 200 µg/mL in assay [1] was 0%; in assay [2], 13%; in assay [3], 0%; in assay [4] it was 97%.

Consider `CO/C=C(/C(=O)OC)c1ccccc1COc1ccc(Cl)cc1C(=O)/C=C/c1ccccc1`, for which the inhibition at 200 µg/mL in assay [1], in assay [2], in assay [3] and in assay [4] was 0% throughout.

With `CO/C=C(/C(=O)OC)c1ccccc1COc1cccc(C(=O)/C=C/c2ccc(OC)c(OC)c2)c1`, the inhibition at 200 µg/mL in assay [1] was 0%; in assay [2] it was 0%; in assay [3], 0%; in assay [4], 72%.

With `CO/C=C(/C(=O)OC)c1ccccc1COc1cccc(C(=O)/C=C/c2cccc(C)c2)c1`, the inhibition at 200 µg/mL in assay [1] worked out at 0%; in assay [2], 0%; in assay [3], 0%; in assay [4], 81%.

Turning to `CO/C=C(/C(=O)OC)c1ccccc1COc1cccc(C(=O)/C=C/c2ccco2)c1`, the inhibition at 200 µg/mL in assay [1] is 16%; in assay [2] it was 0%; in assay [3] it was 0%; in assay [4], 0%.

Take `CO/C=C(/C(=O)OC)c1ccccc1COc1ccc(C(=O)/C=C/c2ccccc2)cc1`: the inhibition at 200 µg/mL in assay [1], in assay [2], in assay [3] and in assay [4] was 0% throughout.

Turning to `CO/C=C(/C(=O)OC)c1ccccc1COc1ccccc1C(=O)/C=C/c1ccc(OC)cc1`, the inhibition at 200 µg/mL in assay [1], in assay [2], in assay [3] and in assay [4] was 0% throughout.

Turning to `CO/C=C(/C(=O)OC)c1ccccc1COc1ccccc1C(=O)/C=C/c1ccc(Cl)cc1`, the inhibition at 200 µg/mL in assay [1], in assay [2], in assay [3] and in assay [4] was 0% in each case.

`CO/C=C(/C(=O)OC)c1ccccc1COc1cccc(C(=O)/C=C/c2ccc(C)c(C)c2)c1`: the inhibition at 200 µg/mL in assay [1] was 0%; in assay [2], 92%; in assay [3], 0%; in assay [4] it was 100%. For the same compound, the EC90 in assay [6] came out at 139.47 µg/mL (≈ 305 µM).

Consider `CO/N=C(/C(=O)OC)c1ccccc1COc1ccccc1C` [KRESOXIM-METHYL], for which the inhibition at 200 µg/mL in assay [2] and in assay [4] was 100% in each case. Besides, the concentration for an effect of 90% (EC90) amounted to 7.3 µg/mL (≈ 23.3 µM) in assay [6] and 154.92 µg/mL (≈ 494 µM) in assay [5].

Turning to `CO/C=C(/C(=O)OC)c1ccccc1COc1cccc(C(=O)/C=C/c2ccc(C(C)(C)C)cc2)c1`, the inhibition at 200 µg/mL in assay [1] amounted to 0%; in assay [2] it was 78%; in assay [3], 0%; in assay [4], 28%.

As to `CO/C=C(/C(=O)OC)c1ccccc1COc1ccc(Cl)cc1C(=O)/C=C/c1ccc(C)cc1`, the inhibition at 200 µg/mL in assay [1], in assay [2], in assay [3] and in assay [4] was 0% each time.

Consider `CO/C=C(/C(=O)OC)c1ccccc1COc1cccc(C(=O)/C=C/c2ccc(Cl)cc2Cl)c1`, for which the inhibition at 200 µg/mL turned out to be 0% in assay [1], 0% in assay [2], 30% in assay [3] and 54% in assay [4].

As to `CO/C=C(/C(=O)OC)c1ccccc1COc1cccc(C(=O)/C=C/c2ccc(F)cc2)c1`, the inhibition at 200 µg/mL in assay [1] was 0%; in assay [2], 31%; in assay [3], 0%; in assay [4] it was 97%.

`CO/C=C(/C(=O)OC)c1ccccc1COc1ccccc1C(=O)/C=C/c1cccc(OC)c1`: the inhibition at 200 µg/mL amounted to 11% in assay [1], 0% in assay [2], 0% in assay [3] and 61% in assay [4].

With `CCc1ccc(/C=C/C(=O)c2ccc(OCc3ccccc3/C(=C\OC)C(=O)OC)cc2)cc1`, the inhibition at 200 µg/mL stood at 0% in assay [1], 56% in assay [2], 69% in assay [3] and 15% in assay [4].

Take `CO/C=C(/C(=O)OC)c1ccccc1COc1cccc(C(=O)/C=C/c2cccc(F)c2)c1`: the inhibition at 200 µg/mL in assay [1] came out at 10%; in assay [2], 0%; in assay [3] it was 36%; in assay [4], 0%.

For `CO/C=C(/C(=O)OC)c1ccccc1COc1ccc(C(=O)/C=C/c2cccc(C)c2)cc1`, the inhibition at 200 µg/mL in assay [1] amounted to 0%; in assay [2], 0%; in assay [3], 0%; in assay [4] it was 47%.

Regarding `CO/C=C(/C(=O)OC)c1ccccc1COc1ccc(C(=O)/C=C/c2cccc(OC)c2)cc1`, the inhibition at 200 µg/mL was 0% in assay [1], 0% in assay [2], 20% in assay [3] and 86% in assay [4].
